Data published in ChEMBL document CHEMBL4261484, “Design, synthesis and anticonvulsant-analgesic activity of new N-[(phenoxy)alkyl]- and N-[(phenoxy)ethoxyethyl]aminoalkanols” (Medchemcomm, 2017).
Activity calls are given as the source filed them.

Legend:
[1] = tested on: Mus musculus; assay: Anticonvulsant activity in mouse assessed as protection against maximal electroshock-induced seizures at 100 mg/kg, ip; assay type: functional, organism-based
Procedure, shortened: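 Mice dosed ip; maximal seizures induced by auricular electroshock (25 mA, 500 V, 50 Hz, 0.2 s). Endpoint: hind-limb tonic extension; animals without it scored protected. Read-out is number protected over number tested.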

[2] = tested on: Mus musculus; assay: Toxicity in mouse at 100 mg/kg, ip measured during maximal electroshock seizure test; assay type: organism-based; conditions: in vivo
[3] = tested on: Mus musculus; assay: Toxicity in mouse at 30 mg/kg, ip measured during maximal electroshock seizure test; assay type: organism-based; conditions: in vivo
[4] = tested on: Mus musculus; assay: Toxicity in mouse at 25 mg/kg, ip measured during maximal electroshock seizure test; assay type: organism-based; conditions: in vivo
[5] = tested on: Mus musculus; assay: Anticonvulsant activity in ip dosed mouse assessed as protection against maximal electroshock-induced seizures; assay type: functional
Procedure, shortened: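 Mice were dosed ip. Maximal seizures were induced by auricular electrodes (25 mA, 500 V, 50 Hz, 0.2 s). Absence of hind-limb tonic extension counted as protection. […] Motor impairment was scored on a 10 rpm rotarod, giving TD50 the same way.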

[6] = Neurotoxicity in ip dosed mouse assessed as motor impairment measured for one min by rotarod test; assay type: toxicity, organism-based; conditions: in vivo
Procedure, shortened: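 Mice trained on an accelerating rotarod, then tested at least 24 h later after ip pretreatment, on a rod turning at 10 rpm. Neurotoxicity was scored as failure to stay on the rod for one minute. Read-out is mice impaired over mice tested.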

[7] = Protection index, ratio of TD50 for neurotoxicity in ip dosed mouse by rotarod test to ED50 for anticonvulsant activity in mouse by maximal electroshock seizure test; assay type: toxicity, organism-based; conditions: in vivo, read-out: Ratio TD50/ED50
[8] = tested on: Mus musculus; assay: Anticonvulsant activity in mouse assessed as current strength required to induce tonic hind-limb extension in 50% of the animals at 10 mg/kg, ip by maximal electroshock seizure threshold test (reference value: 6.05 to 8.13 mA); assay type: functional
[9] = tested on: Mus musculus; assay: Anticonvulsant activity in mouse assessed as increase in electroconvulsive threshold at 10 mg/kg, ip by maximal electroshock seizure threshold test relative to control; assay type: functional
[10] = tested on: Mus musculus; assay: Anticonvulsant activity in mouse assessed as protection against subcutaneous pentylenetetrazole-induced seizures by measuring latency time of tonic seizures at 100 mg/kg, ip measured for 30 mins post pentylenetetrazole challenge at 0.5 hrs after compound dosing (reference value: 562.8 to 614.9 secs); assay type: functional
[11] = tested on: Mus musculus; assay: Anticonvulsant activity in mouse assessed as protection against subcutaneous pentylenetetrazole-induced seizures by measuring latency time of tonic seizures at 30 mg/kg, ip measured for 30 mins post pentylenetetrazole challenge at 0.5 hrs after compound dosing (reference value: 562.8 to 614.9 secs); assay type: functional
[12] = tested on: Mus musculus; assay: Anticonvulsant activity in mouse assessed as protection against subcutaneous pentylenetetrazole-induced seizures at 100 mg/kg, ip measured for 30 mins post pentylenetetrazole challenge at 0.5 hrs after compound dosing relative to control; assay type: functional
[13] = tested on: Mus musculus; assay: Anticonvulsant activity in mouse assessed as protection against subcutaneous pentylenetetrazole-induced seizures at 30 mg/kg, ip measured for 30 mins post pentylenetetrazole challenge at 0.5 hrs after compound dosing relative to control; assay type: functional
[14] = tested on: Mus musculus; assay: Analgesic activity in mouse assessed as time of paw licking during phase 1 at 27 mg/kg, ip measured for 5 mins by formalin test (reference value: 43.89 +/- 6.64 secs); assay type: functional
Procedure, shortened: (§1)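 Formalin test in mice: 20 μL of 5% formalin injected intraplantarly into the right hind paw. Each mouse was observed alone in a glass beaker for 30 min. Time (s) spent licking or biting the injected paw was recorded at 0–5 min (acute phase) and 15–30 min (inflammatory phase).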

[15] = tested on: Mus musculus; assay: Analgesic activity in mouse assessed as decrease in time of paw licking during phase 2 at 27 mg/kg, ip measured for 15 to 30 mins by formalin test relative to control; assay type: functional; parameters: scale not given: the % may be the effect or the level left; procedure, shortened: as §1
[16] = tested on: Mus musculus; assay: Toxicity in mouse assessed as effect on spontaneous activity at 27 mg/kg, ip measured for 30 mins by photoresistor actometer relative to control; assay type: organism-based; conditions: in vivo, 0.5 h
Procedure, shortened: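 Mice dosed ip; locomotor activity by photoresistor actometers counting light-beam interruptions. Each mouse was habituated 30 min in a cage, then crossings were counted over a 30 min session. Data are mean ± SEM and % change vs control; unpaired t test.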

[17] = tested on: Mus musculus; assay: Neurotoxicity in mouse assessed as motor impairment by measuring time of escaping from chimney at 27 mg/kg, ip measured for 60 secs (reference value: 8.87 +/- 1.79 secs); assay type: toxicity, organism-based; conditions: in vivo, 1 min
Procedure, shortened: (§2)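 Mice dosed ip; trained, selected animals placed in a horizontal tube 25 cm long and 2.5 cm in diameter, then tube reversed so mice must climb out backward. Read-outs: escape time (s) ± SEM and % animals losing coordination versus control. Unpaired t test.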

[18] = tested on: Mus musculus; assay: Neurotoxicity in mouse assessed as motor impairment by measuring loss of coordination at 27 mg/kg, ip measured for 60 secs by chimney test relative to control; assay type: toxicity, organism-based; conditions: in vivo, 1 min; procedure, shortened: as §2
[19] = tested on: HepG2; assay: Cytotoxicity against human HepG2 cells assessed as effect on cell viability at 10 to 250 uM after 24 hrs by MTT assay; assay type: cell-based; conditions: hepg2, 24 h
Procedure, shortened: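 HepG2 cells grown in MEM with 10% FBS (37 °C, 5% CO2) and seeded at 1 × 10^4. After overnight culture, exposed to 10–250 μM for 24 h. MTT for 3 h, formazan dissolved, OD 570 nm. Viability is % of control ± SEM from three independent experiments.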

[20] = tested on: HepG2; assay: Cytotoxicity against human HepG2 cells assessed as effect on cell viability at 10 to 250 uM after 24 hrs by neutral red assay; assay type: cell-based; conditions: hepg2, 24 h
Procedure, shortened: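 HepG2 cells seeded at 5 × 10^4 per well, then after 24 h given medium with 10–250 μM for 24 h. Viability by neutral red staining, OD 570 nm. Results are % of control ± SEM, three independent experiments.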

[21] = Cytotoxicity against mouse CRL-2541 cells assessed as effect on cell viability at 10 to 250 uM after 24 hrs by MTT assay; assay type: cell-based

In the case of Cc1ccc(OCCOCCNC(C)CO)c(C)c1 (racemic), the Activity [1] is reported as “Active”, the Activity [2] is reported as “Non-Toxic” and the Activity [3] is reported as “Non-Toxic”. For the same compound, the Activity [4] was “Non-Toxic”, the ED50 [5] was 27.1 mg/kg and the TD50 at 1 min [6] was 109 mg/kg. For the same compound, the selectivity ratio [7] was 4.02, the Activity [8] was 6.76 mA and the Activity [9] was “inactive”. For the same compound, the Time [10] was 1269 s, the Time [11] was 575.8 s and the Activity [12] was 117.23%. For the same compound, the Activity [13] was 2.31%, the Time [14] was 67.25 s and the Activity [15] was 83.41%. The Activity [16] was 68.92%, the Time [17] was 6 s and the Activity [18] was 0%. The Activity [19] was “Non-Toxic”, the Activity [20] was “Non-Toxic” and the Activity [21] was “Non-Toxic”.
